According to ChEMBL document CHEMBL5724801, “EUbOPEN Chemogenomics Library - Multiplex” (2024):
Values joined by “and” are separate entries in the source; they are usually repeats but may differ in a detail not shown here. Identical values can stand only once.

Legend:
HEK-293T = test: Multiplex assay against HEK293T; format: toxicity, cell-based; settings: human
How it was run: (§1)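 Per cents of healthy-nucleus cells form the tubulin, mitochondrial-mass and membrane-permeability phenotype values. Live cells were stained at seeding with Hoechst33342, BioTracker Green Microtubule Cytoskeleton Dye, MitoTracker Red and Annexin V Alexa Fluor 680. After compound addition they were imaged on a CQ1 microscope at 37°C and 5% CO2, and CellPathfinder machine-learning gating split them into Hoechst high-intensity objects or normal cells, normal cells into healthy, pyknosed or fragmented nuclei, and pyknosed cells into mitotic or apoptotic.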

Fibroblast = test: Multiplex assay against human fibroblast; format: toxicity, cell-based; how it was run: as §1
[1] = 12 h, 1 µM, compound concentration 1 uM
[2] = 12 h, 10 µM, compound concentration 10 uM
[3] = 24 h, 1 µM, compound concentration 1 uM
[4] = 24 h, 10 µM, compound concentration 10 uM
[5] = 48 h, 1 µM, compound concentration 1 uM
[6] = 48 h, 10 µM, compound concentration 10 uM

Structure (SMILES): Cc1ccc(-c2c(C(=O)CF)n(CCCO)c3ncnc(N)c23)cc1
- Population Apoptotic (%) (HEK-293T; [1]): 10.53% and 14.63%
- Population Fragmented Nuclei (%) (HEK-293T; [1]): 2.38% and 4.08%
- Population Hoechst High Intensity Objects (%) (HEK-293T; [1]): 0%
- Population Membrane Permeable-Phenotype (%) (HEK-293T; [1]): 0% and 5.56%
- Population Mitotic Cells (%) (HEK-293T; [1]): 89.47% and 85.37%
- Population Normal (%) (HEK-293T; [1]): 100%
- Population Pyknosed Nuclei (%) (HEK-293T; [1]): 38.78% and 83.67%
- Total Cell Count (HEK-293T; [1]): 294 and 147
- Population Apoptotic (%) (HEK-293T; [2]): 9.68% and 15.93%
- Population Fragmented Nuclei (%) (HEK-293T; [2]): 5.7% and 4.44%
- Population Hoechst High Intensity Objects (%) (HEK-293T; [2]): 0.33% and 0%
- Population Membrane Permeable-Phenotype (%) (HEK-293T; [2]): 1.91% and 0%
- Population Mitochondria Different-Phenotype (%) (HEK-293T; [2]): 38.22% and 25%
- Population Mitotic Cells (%) (HEK-293T; [2]): 90.32% and 84.07%
- Population Normal (%) (HEK-293T; [2]): 99.67% and 100%
- Population Pyknosed Nuclei (%) (HEK-293T; [2]): 41.61% and 83.7%
- Population Tubulin-Different-Phenotype (%) (HEK-293T; [2]): 17.83% and 37.5%
- Total Cell Count (HEK-293T; [2]): 299 and 135
- Population Apoptotic (%) (HEK-293T; [3]): 6.73% and 15.13%
- Population Fragmented Nuclei (%) (HEK-293T; [3]): 3.4% and 2.5%
- Population Hoechst High Intensity Objects (%) (HEK-293T; [3]): 0%
- Population Membrane Permeable-Phenotype (%) (HEK-293T; [3]): 2.86% and 0%
- Population Mitochondria Different-Phenotype (%) (HEK-293T; [3]): 14.57% and 8.11%
- Population Mitotic Cells (%) (HEK-293T; [3]): 93.27% and 84.87%
- Population Normal (%) (HEK-293T; [3]): 100%
- Population Tubulin-Different-Phenotype (%) (HEK-293T; [3]): 10.86% and 5.41%
- Total Cell Count (HEK-293T; [3]): 470 and 160
- Population Apoptotic (%) (HEK-293T; [4]): 19.61% and 24.07%
- Population Fragmented Nuclei (%) (HEK-293T; [4]): 2.25% and 2.94%
- Population Healthy Nuclei (%) (HEK-293T; [4]): 74.77% and 33.53%
- Population Hoechst High Intensity Objects (%) (HEK-293T; [4]): 0%
- Population Membrane Permeable-Phenotype (%) (HEK-293T; [4]): 0.9% and 0%
- Population Mitotic Cells (%) (HEK-293T; [4]): 80.39% and 75.93%
- Population Normal (%) (HEK-293T; [4]): 100%
- Population Pyknosed Nuclei (%) (HEK-293T; [4]): 22.97% and 63.53%
- Population Tubulin-Different-Phenotype (%) (HEK-293T; [4]): 24.4% and 8.77%
- Total Cell Count (HEK-293T; [4]): 444 and 170
- Population Fragmented Nuclei (%) (HEK-293T; [5]): 1.92% and 2.58%
- Population Healthy Nuclei (%) (HEK-293T; [5]): 88.16% and 57.22%
- Population Hoechst High Intensity Objects (%) (HEK-293T; [5]): 0%
- Population Membrane Permeable-Phenotype (%) (HEK-293T; [5]): 5.14% and 2.7%
- Population Mitochondria Different-Phenotype (%) (HEK-293T; [5]): 13.34% and 21.62%
- Population Mitotic Cells (%) (HEK-293T; [5]): 97.67% and 83.33%
- Population Normal (%) (HEK-293T; [5]): 100%
- Population Apoptotic (%) (HEK-293T; [6]): 7.29% and 16.44%
- Population Fragmented Nuclei (%) (HEK-293T; [6]): 3.41% and 2.51%
- Population Healthy Nuclei (%) (HEK-293T; [6]): 87.23% and 60.8%
- Population Hoechst High Intensity Objects (%) (HEK-293T; [6]): 0%
- Population Membrane Permeable-Phenotype (%) (HEK-293T; [6]): 3.58% and 0.83%
- Population Mitochondria Different-Phenotype (%) (HEK-293T; [6]): 25.47% and 33.88%
- Population Mitotic Cells (%) (HEK-293T; [6]): 92.71% and 83.56%
- Population Normal (%) (HEK-293T; [6]): 100%
- Population Apoptotic (%) (Fibroblast; [1]): 36% and 12.9%
- Population Fragmented Nuclei (%) (Fibroblast; [1]): 17.65% and 9.49%
- Population Healthy Nuclei (%) (Fibroblast; [1]): 63.97% and 78.26%
- Population Hoechst High Intensity Objects (%) (Fibroblast; [1]): 0%
- Population Membrane Permeable-Phenotype (%) (Fibroblast; [1]): 1.15% and 2.53%
- Population Mitochondria Different-Phenotype (%) (Fibroblast; [1]): 9.2% and 6.06%
- Population Mitotic Cells (%) (Fibroblast; [1]): 64% and 87.1%
- Population Normal (%) (Fibroblast; [1]): 100%
- Population Pyknosed Nuclei (%) (Fibroblast; [1]): 18.38% and 12.25%
- Population Tubulin-Different-Phenotype (%) (Fibroblast; [1]): 13.79% and 12.12%
- Total Cell Count (Fibroblast; [1]): 136 and 253
- Population Apoptotic (%) (Fibroblast; [2]): 6.98% and 18.18%
- Population Fragmented Nuclei (%) (Fibroblast; [2]): 10.16% and 6%
- Population Healthy Nuclei (%) (Fibroblast; [2]): 66.84% and 77.5%
- Population Hoechst High Intensity Objects (%) (Fibroblast; [2]): 0%
- Population Membrane Permeable-Phenotype (%) (Fibroblast; [2]): 4% and 4.52%
- Population Mitochondria Different-Phenotype (%) (Fibroblast; [2]): 8% and 11.61%
- Population Mitotic Cells (%) (Fibroblast; [2]): 93.02% and 81.82%
- Population Normal (%) (Fibroblast; [2]): 100%
- Population Pyknosed Nuclei (%) (Fibroblast; [2]): 22.99% and 16.5%
- Population Tubulin-Different-Phenotype (%) (Fibroblast; [2]): 19.2% and 29.03%
- Total Cell Count (Fibroblast; [2]): 187 and 200
- Population Apoptotic (%) (Fibroblast; [3]): 12.12% and 12%
- Population Healthy Nuclei (%) (Fibroblast; [3]): 62.58% and 87.98%
- Population Hoechst High Intensity Objects (%) (Fibroblast; [3]): 0%
- Population Membrane Permeable-Phenotype (%) (Fibroblast; [3]): 6.86% and 1.32%
- Population Mitochondria Different-Phenotype (%) (Fibroblast; [3]): 2.94% and 5.29%
- Population Mitotic Cells (%) (Fibroblast; [3]): 87.88% and 88%
- Population Normal (%) (Fibroblast; [3]): 100%
- Population Pyknosed Nuclei (%) (Fibroblast; [3]): 20.25% and 9.69%
- Population Tubulin-Different-Phenotype (%) (Fibroblast; [3]): 14.71% and 10.57%
- Total Cell Count (Fibroblast; [3]): 163 and 258
- Population Apoptotic (%) (Fibroblast; [4]): 9.3% and 10%
- Population Fragmented Nuclei (%) (Fibroblast; [4]): 8.8% and 4.95%
- Population Healthy Nuclei (%) (Fibroblast; [4]): 71.3% and 85.15%
- Population Hoechst High Intensity Objects (%) (Fibroblast; [4]): 0%
- Population Membrane Permeable-Phenotype (%) (Fibroblast; [4]): 8.44% and 2.33%
